Assay results as given in ChEMBL document CHEMBL1129944, “[[(Arylpiperazinyl)alkyl]thio]thieno[2,3-d]pyrimidinone derivatives as high-affinity, selective 5-HT1A receptor ligands” (J Med Chem, 1997).

Experiments:
[1] = target: 5-hydroxytryptamine receptor 1B (Rattus norvegicus) (UniProt P28564); test: Compound at 10E-5 M was tested in vitro for the inhibition of radioligand [3H]5-HT binding to 5-hydroxytryptamine 1B receptor in rat striatal membrane; assay type: cell membranes; settings: Striatum
[2] = target: T1, Serotonin 3 (5-HT3) receptor (Rattus norvegicus, UniProt P35563+Q9JJ16); test: In vitro inhibitory concentration against radioligand [3H]BRL-43694 binding to 5-hydroxytryptamine 3 receptor in rat cortical membrane; assay type: cell membranes
T1 sequence (P35563 whole entry): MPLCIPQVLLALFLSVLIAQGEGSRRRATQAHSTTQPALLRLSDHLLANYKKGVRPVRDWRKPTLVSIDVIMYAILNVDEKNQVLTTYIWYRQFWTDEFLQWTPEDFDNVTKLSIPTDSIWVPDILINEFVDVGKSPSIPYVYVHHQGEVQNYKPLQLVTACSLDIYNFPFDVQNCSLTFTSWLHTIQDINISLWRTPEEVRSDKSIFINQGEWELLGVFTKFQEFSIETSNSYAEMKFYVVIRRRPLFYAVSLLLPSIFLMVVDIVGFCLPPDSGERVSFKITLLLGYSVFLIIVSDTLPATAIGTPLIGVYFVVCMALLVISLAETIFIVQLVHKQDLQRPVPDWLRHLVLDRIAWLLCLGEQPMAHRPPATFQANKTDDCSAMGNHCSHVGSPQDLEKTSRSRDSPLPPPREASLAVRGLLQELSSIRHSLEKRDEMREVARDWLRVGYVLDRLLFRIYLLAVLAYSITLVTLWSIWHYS
T1 sequence (Q9JJ16 whole entry): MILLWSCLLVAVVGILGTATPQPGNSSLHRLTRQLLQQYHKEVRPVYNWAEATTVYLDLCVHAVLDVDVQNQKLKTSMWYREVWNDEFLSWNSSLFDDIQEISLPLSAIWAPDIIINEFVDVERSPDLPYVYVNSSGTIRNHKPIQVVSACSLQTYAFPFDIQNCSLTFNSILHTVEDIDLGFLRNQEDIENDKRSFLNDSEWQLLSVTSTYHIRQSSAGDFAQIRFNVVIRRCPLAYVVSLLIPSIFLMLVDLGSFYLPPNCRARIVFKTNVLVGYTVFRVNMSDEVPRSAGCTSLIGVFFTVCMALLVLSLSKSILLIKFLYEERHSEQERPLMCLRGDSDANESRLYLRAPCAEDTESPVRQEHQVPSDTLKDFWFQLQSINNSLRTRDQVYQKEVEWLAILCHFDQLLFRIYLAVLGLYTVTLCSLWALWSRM
Method in brief: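 Rat cortex was homogenized in 50 mM Hepes-HCl pH 7.5, then incubated in 50 mM Hepes-HCl pH 7.4 with 10 μM pargyline. [3H]-BRL43694 1 nM final, 30 min at 25 °C; nonspecific binding with GR38032 10 μM. Filtration through GF/B, liquid scintillation counting, IC50 from dose-inhibition curves.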

[3] = target: Serotonin 1a (5-HT1a) receptor/Adrenergic receptor alpha-1 (Rattus norvegicus) (UniProt P15823+P23944+P43140+P19327); test: Selectivity for alpha-1-adrenergic receptor to that of 5-HT1A receptor.; assay type: protein assay
Method in brief: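 Ratio of IC50 at α1-adrenoceptors ([3H]prazosin, rat cortex) to IC50 at 5-HT1A receptors ([3H]-8-OH-DPAT, rat hippocampus). Each IC50 came from radioligand displacement curves.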

[4] = target: 5-hydroxytryptamine receptor 1B (Rattus norvegicus, UniProt P28564); test: In vitro inhibitory concentration against radioligand [3H]5-HT binding to 5-hydroxytryptamine 1B receptor in rat striatal membrane; assay type: cell membranes, Striatum
Method in brief: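 Striatum came from decapitated male rats (~150 g). Membranes were washed in 50 mM Tris-HCl pH 7.4 with a 10 min preincubation at 37 °C. Incubation buffer had 4 mM CaCl2, 0.1% ascorbic acid and 10 μM pargyline. [3H]5-HT 2 nM final, 30 min at 25 °C; nonspecific binding with 5-HT 10 μM. Bound ligand collected by filtration and scintillation-counted; IC50 by curve fitting.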

Chain of 5-hydroxytryptamine receptor 1B (P28564 whole entry): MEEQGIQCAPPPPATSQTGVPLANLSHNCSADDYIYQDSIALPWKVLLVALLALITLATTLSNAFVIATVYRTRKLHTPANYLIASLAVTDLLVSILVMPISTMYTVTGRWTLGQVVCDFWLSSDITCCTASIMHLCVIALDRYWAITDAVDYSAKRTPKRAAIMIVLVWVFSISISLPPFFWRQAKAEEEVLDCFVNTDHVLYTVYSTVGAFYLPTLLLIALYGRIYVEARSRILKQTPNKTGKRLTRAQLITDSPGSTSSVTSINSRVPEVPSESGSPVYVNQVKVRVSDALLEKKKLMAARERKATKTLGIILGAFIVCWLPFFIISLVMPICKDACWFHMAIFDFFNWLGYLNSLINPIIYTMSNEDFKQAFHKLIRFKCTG
Chain of 5-hydroxytryptamine receptor 1B (Rattus norvegicus) (P28564 whole entry): as above

Structure (SMILES) | inhibition [1] [%] | IC50 [2] [nM] | Selectivity [3] | IC50 [4] [nM]
Cc1sc2nc(SCCCN3CCN(c4ncccn4)CC3)n(N)c(=O)c2c1C | < 50 | 20 | 74 | –
COc1ccccc1N1CCN(CCCSc2nc3sc(C)c(C)c3c(=O)n2N)CC1 | – | 800 | – | 700
COc1ccccc1C1CCN(CCCSc2nc3sc(C)c(C)c3c(=O)n2N)CC1 | – | 600 | – | 1400
